Measured values as given in ChEMBL document CHEMBL4689842, “EUbOPEN Chemogenomics Library wave 1” (2021).

Test system: Fibroblast
Assay: Multiplex assay against human fibroblast
Type: toxicity, cell-based
Outline: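 Per cents of healthy-nucleus cells form the tubulin, mitochondrial-mass and membrane-permeability phenotype values. Live cells were stained at seeding with Hoechst33342, BioTracker Green Microtubule Cytoskeleton Dye, MitoTracker Red and Annexin V Alexa Fluor 680. After compound addition they were imaged on a CQ1 microscope at 37°C and 5% CO2, and CellPathfinder machine-learning gating split them into Hoechst high-intensity objects or normal cells, normal cells into healthy, pyknosed or fragmented nuclei, and pyknosed cells into mitotic or apoptotic.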

[1] = 12 h, 1 µM, compound concentration 1 uM, replicate 1
[2] = 12 h, 1 µM, compound concentration 1 uM, replicate 2
[3] = 12 h, 10 µM, compound concentration 10 uM, replicate 1
[4] = 12 h, 10 µM, compound concentration 10 uM, replicate 2
[5] = 24 h, 1 µM, compound concentration 1 uM, replicate 1
[6] = 24 h, 1 µM, compound concentration 1 uM, replicate 2
[7] = 24 h, 10 µM, compound concentration 10 uM, replicate 1
[8] = 24 h, 10 µM, compound concentration 10 uM, replicate 2
[9] = 48 h, 1 µM, compound concentration 1 uM, replicate 1
[10] = 48 h, 1 µM, compound concentration 1 uM, replicate 2
[11] = 48 h, 10 µM, compound concentration 10 uM, replicate 1
[12] = 48 h, 10 µM, compound concentration 10 uM, replicate 2

CC(C)OC(=O)N1CCC(Oc2ncnc3c2cnn3-c2ccc(S(C)(=O)=O)cc2F)CC1
Population Apoptotic (%) [1]: 64% | Population Fragmented Nuclei (%) [1]: 27% | Population Healthy Nuclei (%) [1]: 50% | Population Hoechst High Intensity Objects (%) [1]: 13% | Population Membrane Permeable-Phenotype (%) [1]: 27% | Population Mitochondria Different-Phenotype (%) [1]: 0% | Population Mitotic Cells (%) [1]: 35% | Population Normal (%) [1]: 86% | Population Pyknosed Nuclei (%) [1]: 22% | Population Tubulin-Different-Phenotype (%) [1]: 24% | Total Cell Count [1]: 86 | Population Apoptotic (%) [2]: 33% | Population Fragmented Nuclei (%) [2]: 5% | Population Healthy Nuclei (%) [2]: 91% | Population Hoechst High Intensity Objects (%) [2]: 7% | Population Membrane Permeable-Phenotype (%) [2]: 4% | Population Mitochondria Different-Phenotype (%) [2]: 8% | Population Mitotic Cells (%) [2]: 66% | Population Normal (%) [2]: 92% | Population Pyknosed Nuclei (%) [2]: 3% | Population Tubulin-Different-Phenotype (%) [2]: 7% | Total Cell Count [2]: 97 | Population Apoptotic (%) [3]: 58% | Population Fragmented Nuclei (%) [3]: 21% | Population Healthy Nuclei (%) [3]: 43% | Population Hoechst High Intensity Objects (%) [3]: 10% | Population Membrane Permeable-Phenotype (%) [3]: 17% | Population Mitochondria Different-Phenotype (%) [3]: 22% | Population Mitotic Cells (%) [3]: 41% | Population Normal (%) [3]: 89% | Population Pyknosed Nuclei (%) [3]: 34% | Population Tubulin-Different-Phenotype (%) [3]: 58% | Total Cell Count [3]: 164 | Population Apoptotic (%) [4]: 18% | Population Fragmented Nuclei (%) [4]: 5% | Population Healthy Nuclei (%) [4]: 77% | Population Hoechst High Intensity Objects (%) [4]: 6% | Population Membrane Permeable-Phenotype (%) [4]: 0% | Population Mitochondria Different-Phenotype (%) [4]: 5% | Population Mitotic Cells (%) [4]: 81% | Population Normal (%) [4]: 93% | Population Pyknosed Nuclei (%) [4]: 16% | Population Tubulin-Different-Phenotype (%) [4]: 28% | Total Cell Count [4]: 72 | Population Apoptotic (%) [5]: 66% | Population Fragmented Nuclei (%) [5]: 20% | Population Healthy Nuclei (%) [5]: 58% | Population Hoechst High Intensity Objects (%) [5]: 13% | Population Membrane Permeable-Phenotype (%) [5]: 33% | Population Mitochondria Different-Phenotype (%) [5]: 4% | Population Mitotic Cells (%) [5]: 33% | Population Normal (%) [5]: 86% | Population Pyknosed Nuclei (%) [5]: 20% | Population Tubulin-Different-Phenotype (%) [5]: 45% | Total Cell Count [5]: 83 | Population Apoptotic (%) [6]: 50% | Population Fragmented Nuclei (%) [6]: 4% | Population Healthy Nuclei (%) [6]: 86% | Population Hoechst High Intensity Objects (%) [6]: 2% | Population Membrane Permeable-Phenotype (%) [6]: 5% | Population Mitotic Cells (%) [6]: 50% | Population Normal (%) [6]: 97% | Population Pyknosed Nuclei (%) [6]: 8% | Population Tubulin-Different-Phenotype (%) [6]: 9% | Total Cell Count [6]: 116 | Population Apoptotic (%) [7]: 43% | Population Fragmented Nuclei (%) [7]: 24% | Population Healthy Nuclei (%) [7]: 48% | Population Hoechst High Intensity Objects (%) [7]: 12% | Population Membrane Permeable-Phenotype (%) [7]: 30% | Population Mitochondria Different-Phenotype (%) [7]: 16% | Population Mitotic Cells (%) [7]: 56% | Population Normal (%) [7]: 87% | Population Pyknosed Nuclei (%) [7]: 27% | Population Tubulin-Different-Phenotype (%) [7]: 72% | Total Cell Count [7]: 156 | Population Apoptotic (%) [8]: 33% | Population Fragmented Nuclei (%) [8]: 5% | Population Healthy Nuclei (%) [8]: 87% | Population Hoechst High Intensity Objects (%) [8]: 2% | Population Membrane Permeable-Phenotype (%) [8]: 1% | Population Mitochondria Different-Phenotype (%) [8]: 2% | Population Mitotic Cells (%) [8]: 66% | Population Normal (%) [8]: 97% | Population Pyknosed Nuclei (%) [8]: 6% | Population Tubulin-Different-Phenotype (%) [8]: 31% | Total Cell Count [8]: 93 | Population Apoptotic (%) [9]: 77% | Population Fragmented Nuclei (%) [9]: 35% | Population Healthy Nuclei (%) [9]: 52% | Population Hoechst High Intensity Objects (%) [9]: 25% | Population Membrane Permeable-Phenotype (%) [9]: 28% | Population Mitochondria Different-Phenotype (%) [9]: 0% | Population Mitotic Cells (%) [9]: 22% | Population Normal (%) [9]: 74% | Population Pyknosed Nuclei (%) [9]: 12% | Population Tubulin-Different-Phenotype (%) [9]: 35% | Total Cell Count [9]: 99 | Population Apoptotic (%) [10]: 0% | Population Fragmented Nuclei (%) [10]: 25% | Population Healthy Nuclei (%) [10]: 74% | Population Hoechst High Intensity Objects (%) [10]: 13% | Population Membrane Permeable-Phenotype (%) [10]: 31% | Population Mitochondria Different-Phenotype (%) [10]: 2% | Population Mitotic Cells (%) [10]: 0% | Population Normal (%) [10]: 86% | Population Pyknosed Nuclei (%) [10]: 0% | Population Tubulin-Different-Phenotype (%) [10]: 44% | Total Cell Count [10]: 73 | Population Apoptotic (%) [11]: 46% | Population Fragmented Nuclei (%) [11]: 24% | Population Healthy Nuclei (%) [11]: 51% | Population Hoechst High Intensity Objects (%) [11]: 17% | Population Membrane Permeable-Phenotype (%) [11]: 29% | Population Mitochondria Different-Phenotype (%) [11]: 14% | Population Mitotic Cells (%) [11]: 53% | Population Normal (%) [11]: 82% | Population Pyknosed Nuclei (%) [11]: 23% | Population Tubulin-Different-Phenotype (%) [11]: 73% | Total Cell Count [11]: 143 | Population Apoptotic (%) [12]: 66% | Population Fragmented Nuclei (%) [12]: 22% | Population Healthy Nuclei (%) [12]: 73% | Population Hoechst High Intensity Objects (%) [12]: 7% | Population Membrane Permeable-Phenotype (%) [12]: 14% | Population Mitochondria Different-Phenotype (%) [12]: 4% | Population Mitotic Cells (%) [12]: 33% | Population Normal (%) [12]: 92% | Population Pyknosed Nuclei (%) [12]: 3% | Population Tubulin-Different-Phenotype (%) [12]: 44% | Total Cell Count [12]: 99
